Results on 13 compounds are retold here after ChEMBL document CHEMBL1133533 (J Med Chem, 2000).

In experiment [1] the target is T1, D(4) dopamine receptor (Homo sapiens, UniProt P21917).
T1 sequence (P21917 whole entry): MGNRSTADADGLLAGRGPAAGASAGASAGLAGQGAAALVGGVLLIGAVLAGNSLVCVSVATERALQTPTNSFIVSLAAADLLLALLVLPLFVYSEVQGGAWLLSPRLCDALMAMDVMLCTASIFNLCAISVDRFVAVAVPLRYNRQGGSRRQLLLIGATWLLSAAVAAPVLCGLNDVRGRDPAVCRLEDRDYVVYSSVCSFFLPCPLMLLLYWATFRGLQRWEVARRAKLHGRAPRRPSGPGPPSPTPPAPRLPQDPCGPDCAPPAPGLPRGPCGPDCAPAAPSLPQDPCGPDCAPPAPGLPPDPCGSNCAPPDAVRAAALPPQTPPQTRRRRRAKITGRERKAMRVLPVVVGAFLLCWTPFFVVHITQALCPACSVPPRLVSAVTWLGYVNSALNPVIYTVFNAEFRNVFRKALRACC
The experiment in a line: Displacement of [3H]spiperone from human Dopamine receptor D4.4 expressed in CHO cells. Format: cell-based. A digest of the protocol:
(§1)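 Membranes from CHO cells stably expressing human D2short, D3 or D4.4 receptor, 5-25 µg protein/tube, competing against [3H]spiperone. Eight concentrations in triplicate, 2-4 independent experiments. Sigmoid nonlinear fit gives IC50, converted to Ki by Cheng-Prusoff; reported as mean ± SEM; Hill slopes fit a one-site model.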

Experiment [2] concerns the target T2, D(2) dopamine receptor (Homo sapiens, UniProt P14416). Put plainly: Displacement of [3H]spiperone from human Dopamine receptor D2L expressed in CHO cells. Format: cell-based. (Displacement assays read how much labelled ligand stays bound in the presence of the test substance.)
Experiment [3] deals with T2, D(2) dopamine receptor. The experiment in a line: Displacement of [3H]spiperone from human Dopamine receptor D2S expressed in CHO cells. Format: cell-based. A digest of the protocol: as §1
For experiment [4], the target named is T3, D(1A) dopamine receptor (Bos taurus, UniProt Q95136). Put plainly: Displacement of [3H]SCH-23390 from Dopamine receptor D1 of bovine striatal membranes.
For experiment [5], the target named is D(3) dopamine receptor (Homo sapiens, UniProt P35462). Put plainly: Displacement of [3H]spiperone from human Dopamine receptor D3 expressed in CHO cells. It counts as cell-based. In short, it runs like this: as §1
In experiment [6] the target is T3, D(1A) dopamine receptor. The experiment in a line: Binding affinity against Dopamine receptor D1 from bovine striatal membranes using [3H]SCH-23390 as radioligand. In short, it runs like this:
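Bovine striatal membranes, 25 µg protein/tube, competing against [3H]SCH 23390 (Kd 0.27-0.32 nM). Eight concentrations in triplicate, 2-4 independent experiments. Sigmoid nonlinear fit gives IC50, converted to Ki by Cheng-Prusoff; reported as mean ± SEM.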

Experiment [7] addresses T4, D(4) dopamine receptor (Homo sapiens) (UniProt P21917).
T4 sequence (whole entry): T1 sequence (P21917 whole entry)
The experiment in a line: (§2) Effective dose was measured by the stimulation of mitogenesis at dopamine D4.2 receptor. Format: functional. In short, it runs like this: (§3)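 CHO10001A cells stably expressing human D4.2 receptor, seeded at 10 000 cells/well and grown 75 h in medium with 10% FCS. Cells rinsed with serum-free medium, then given seven concentrations (final 0.001-1000 nM) for 16-18 h. [3H]thymidine 0.25 µCi/well added for 2 h at 37 °C, then filter harvest and counting. Quadruplicates, 6 experiments, normalized mean curve; EC50 from mean curves.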

Experiment [8] addresses T4, D(4) dopamine receptor (Homo sapiens). The experiment in a line: Agonistic effect was measured by the stimulation of mitogenesis at dopamine D4.2 receptor. It counts as functional. In short, it runs like this: as §3
For experiment [9], the target named is T1, D(4) dopamine receptor. The experiment is described as §2. Format: functional. In short, it runs like this: as §3

T2 sequence (P14416 whole entry): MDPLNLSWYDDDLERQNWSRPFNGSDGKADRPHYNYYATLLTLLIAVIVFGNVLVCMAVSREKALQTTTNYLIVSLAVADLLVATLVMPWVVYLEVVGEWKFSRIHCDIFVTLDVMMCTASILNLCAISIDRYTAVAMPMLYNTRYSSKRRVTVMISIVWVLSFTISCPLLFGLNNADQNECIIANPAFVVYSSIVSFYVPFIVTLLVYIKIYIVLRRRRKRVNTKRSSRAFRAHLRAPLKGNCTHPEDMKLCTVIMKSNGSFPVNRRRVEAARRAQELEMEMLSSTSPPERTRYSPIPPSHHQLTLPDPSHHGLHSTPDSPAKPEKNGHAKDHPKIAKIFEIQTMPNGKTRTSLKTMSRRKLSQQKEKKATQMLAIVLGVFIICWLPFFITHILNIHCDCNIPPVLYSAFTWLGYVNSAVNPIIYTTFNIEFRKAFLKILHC
T3 sequence (Q95136 whole entry): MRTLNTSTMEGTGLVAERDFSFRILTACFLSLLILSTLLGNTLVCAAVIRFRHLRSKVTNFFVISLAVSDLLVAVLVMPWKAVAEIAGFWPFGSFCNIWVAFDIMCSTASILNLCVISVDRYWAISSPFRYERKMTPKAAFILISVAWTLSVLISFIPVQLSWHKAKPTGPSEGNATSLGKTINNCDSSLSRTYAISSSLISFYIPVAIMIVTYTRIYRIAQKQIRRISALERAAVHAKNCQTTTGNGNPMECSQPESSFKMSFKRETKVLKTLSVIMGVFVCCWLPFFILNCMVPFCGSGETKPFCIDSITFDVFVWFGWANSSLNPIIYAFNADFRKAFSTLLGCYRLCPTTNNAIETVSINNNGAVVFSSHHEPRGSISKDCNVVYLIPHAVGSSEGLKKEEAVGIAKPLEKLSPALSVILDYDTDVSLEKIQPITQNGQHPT
Sequence of D(3) dopamine receptor (P35462 whole entry): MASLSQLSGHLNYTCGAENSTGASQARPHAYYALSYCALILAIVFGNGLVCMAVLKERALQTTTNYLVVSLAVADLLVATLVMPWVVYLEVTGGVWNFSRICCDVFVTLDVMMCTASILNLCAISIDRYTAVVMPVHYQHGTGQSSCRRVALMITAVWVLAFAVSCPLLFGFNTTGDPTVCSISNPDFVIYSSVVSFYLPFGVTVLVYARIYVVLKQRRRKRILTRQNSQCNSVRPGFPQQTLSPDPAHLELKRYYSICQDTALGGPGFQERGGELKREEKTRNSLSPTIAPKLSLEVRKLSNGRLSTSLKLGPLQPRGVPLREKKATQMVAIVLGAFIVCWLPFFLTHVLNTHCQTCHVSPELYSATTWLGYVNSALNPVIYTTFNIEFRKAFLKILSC

For `N#Cc1ccc2[nH]cc(CN3CCN(c4ccccc4)CC3)c2c1`, the Ki (commonly a dissociation constant, usually derived from enzyme kinetics or from competition with a known ligand) in experiment [1] stood at 50 nM; in experiment [2], 34000 nM; in experiment [3] it was 3500 nM; in experiment [4], 3000 nM; in experiment [5], 4400 nM.
As to `N#Cc1ccc2cc(CN3CCN(c4ccccc4)CC3)[nH]c2c1`, the inhibitory constant (Ki) in experiment [1] was 3.6 nM; in [2], 5600 nM; in experiment [3], 2500 nM; in experiment [5] it was 3100 nM; in experiment [6], 5300 nM.
Take `N#Cc1ccc2[nH]c(CN3CCN(c4ccc(Cl)c(Cl)c4)CC3)cc2c1`: the Ki in experiment [1] was 7.5 nM; in experiment [2], 43000 nM; in [3] it was 36000 nM; in [5], 20000 nM; in experiment [6] it was 11000 nM.
The compound `N#Cc1ccc2[nH]c(CN3CCN(c4ccccc4)CC3)cc2c1` gave an ED50 in experiment [7] of 1.5 nM. In [8], this compound came in with an Effect of 35%. Besides, the Ki in experiment [1] came to 0.52 nM; in experiment [2], 3100 nM; in experiment [3] it was 290 nM; in experiment [4], 13000 nM; in experiment [5] it was 1700 nM.
For the compound `N#Cc1ccc2[nH]cc(CN3CCN(c4ccc(Cl)c(Cl)c4)CC3)c2c1`, the Ki amounted to 22 nM in [1]; 790 nM in experiment [2]; 480 nM in experiment [3]; 450 nM in [4]; 870 nM in experiment [5].
For the compound `N#Cc1ccc2[nH]c(CN3CCN(c4ccc(Cl)cc4)CC3)cc2c1`, the Ki in [1] was found to be 2.1 nM; in [2], 7900 nM; in experiment [3] it was 7600 nM; in [5], 13000 nM; in [6] it was 5300 nM.
Regarding `N#Cc1ccc2cc(CN3CCN(c4ccc(Cl)c(Cl)c4)CC3)[nH]c2c1`, the Ki in [1] is 9 nM; in experiment [2] it was 2000 nM; in experiment [3] it was 1400 nM; in experiment [5], 33000 nM; in experiment [6] it was 880 nM.
As for `N#Cc1ccc2[nH]cc(CN3CCN(c4ccc(Cl)cc4)CC3)c2c1`, the Ki is 29 nM in experiment [1]; 4300 nM in [2]; 2600 nM in [3]; 550 nM in experiment [4]; 6400 nM in [5].
Take `N#Cc1ccc2[nH]c(CN3CCN(c4ccc(F)cc4)CC3)cc2c1`: the EC50 (usually the midpoint of the concentration-response curve) in experiment [9] was 9.4 nM. The compound further came in with an Effect in experiment [8] of 30%. The inhibitory constant (Ki) was 1 nM in experiment [1]; 28000 nM in [2]; 19000 nM in experiment [3]; 15000 nM in experiment [5]; 8600 nM in experiment [6].
`N#Cc1ccc2[nH]cc(CN3CCN(c4ccccc4Cl)CC3)c2c1`: the Ki in experiment [1] was 17 nM; in experiment [2], 1400 nM; in experiment [3], 540 nM; in experiment [4], 510 nM; in experiment [5] it was 550 nM.
As to `N#Cc1ccc2cc(CN3CCN(c4ccccc4Cl)CC3)[nH]c2c1`, the Ki in experiment [1] is 3.4 nM; in experiment [5], 920 nM; in experiment [6], 1900 nM.
In the case of `N#Cc1ccc2[nH]cc(CN3CCN(c4ccc(F)cc4)CC3)c2c1`, the Ki turned out to be 110 nM in experiment [1]; 2400 nM in experiment [2]; 1800 nM in experiment [3]; 490 nM in experiment [4]; 5200 nM in experiment [5].
For `N#Cc1ccc2[nH]c(CN3CCN(c4ccccc4Cl)CC3)cc2c1`, the Ki in experiment [1] is 1.4 nM; in experiment [2], 2300 nM; in experiment [3], 950 nM; in experiment [4] it was 7500 nM; in experiment [5], 1700 nM.
